Where two headings read alike, the source gives them in different places. Each block holds one compound with its values, some of them ahead of it.
Key:
[1] = molecular target: rat TRPV1 (Rattus norvegicus, UniProt O35433); assay: Vanilloid-induced 45Ca2+ uptake in TRPV1/HaCaT cells; assay type: cell-based; conditions: for Effect on CAPS-induced 45Ca2+ uptake (in words): 2 μM CAPS, up to highest concentration 4 mM
[2] = 1:1 complexes; cited from earlier work
[3] = cited from earlier work
[4] = molecular target: T1, TRPV1 (Rattus norvegicus, UniProt O35433); assay: Cobalt histochemistry on 3T3 cell line expressing TRPV1 ectopically; assay type: cell-based; conditions: 10 min, ± S.D.
[5] = molecular target: T1, TRPV1; assay: Cobalt histochemistry on HaCaT cell line expressing TRPV1 ectopically; assay type: cell-based; conditions: 20 μM CAPS + 5 mM Co2+; CapZ 300 nM-100 μM, RuRed 500 nM-100 μM
[6] = test system: CD1 mice; assay: Eye wipe test; assay type: in vivo; conditions: 100 μM CAPS dropped into the eye with 1 mM CoCl2 or 5 μM CapZ, n = 8
Method in brief: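 Defensive eye-wiping movements were then counted. Data were means ± SD from eight independent experiments. Inhibition was tested by paired t test (P < 0.05).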

[7] = molecular target: rat TRPV1 N628W mutant (Rattus norvegicus, UniProt O35433, N628W); assay: CAPS-evoked 45Ca2+ influx in cells expressing the TRPV1 N628W point mutant; assay type: cell-based; conditions: read-out: IC50, 45Ca2+ influx, 4 μM CAPS
[8] = test system: 3T3 cell line; assay: Cobalt histochemistry on 3T3 cell line without TRPV1; assay type: cell-based; conditions: 20 μM CAPS + 5 mM Co2+
[9] = test system: TRPV1+ dorsal root ganglion neurons; assay: Cobalt histochemistry in primary DRG sensory neuron cultures; assay type: cell-based, rat; conditions: 20 μM CAPS, Co2+-uptake medium
[10] = molecular target: rat TRPV1 D646N mutant (Rattus norvegicus, UniProt O35433, D646N); assay: CAPS-evoked 45Ca2+ influx in cells expressing the TRPV1 D646N point mutant; assay type: cell-based; conditions: read-out: IC50, 45Ca2+ influx, 4 μM CAPS
[11] = molecular target: rat TRPV1 E651W mutant (Rattus norvegicus, UniProt O35433, E651W); assay: CAPS-evoked 45Ca2+ influx in cells expressing the TRPV1 E651W point mutant; assay type: cell-based; conditions: read-out: IC50, 45Ca2+ influx, 4 μM CAPS
[12] = molecular target: rat TRPV1 Y627W mutant (Rattus norvegicus, UniProt O35433, Y627W); assay: CAPS-evoked 45Ca2+ influx in cells expressing the TRPV1 Y627W point mutant; assay type: cell-based; conditions: read-out: IC50, 45Ca2+ influx, 4 μM CAPS
[13] = molecular target: wild-type TRPV1 (Rattus norvegicus, UniProt O35433); assay: CAPS-evoked 45Ca2+ influx in cells transiently transfected with wild-type TRPV1; assay type: cell-based; conditions: read-out: IC50, 45Ca2+ influx, 4 μM CAPS
[14] = molecular target: TRPV1/3T3 cells (Rattus norvegicus, UniProt O35433); assay: CAPS-induced TRPV1-mediated 45Ca2+ accumulation with VGCC blocker; assay type: cell-based; conditions: data not shown
Sequence of TRPV1/3T3 cells (O35433 whole entry): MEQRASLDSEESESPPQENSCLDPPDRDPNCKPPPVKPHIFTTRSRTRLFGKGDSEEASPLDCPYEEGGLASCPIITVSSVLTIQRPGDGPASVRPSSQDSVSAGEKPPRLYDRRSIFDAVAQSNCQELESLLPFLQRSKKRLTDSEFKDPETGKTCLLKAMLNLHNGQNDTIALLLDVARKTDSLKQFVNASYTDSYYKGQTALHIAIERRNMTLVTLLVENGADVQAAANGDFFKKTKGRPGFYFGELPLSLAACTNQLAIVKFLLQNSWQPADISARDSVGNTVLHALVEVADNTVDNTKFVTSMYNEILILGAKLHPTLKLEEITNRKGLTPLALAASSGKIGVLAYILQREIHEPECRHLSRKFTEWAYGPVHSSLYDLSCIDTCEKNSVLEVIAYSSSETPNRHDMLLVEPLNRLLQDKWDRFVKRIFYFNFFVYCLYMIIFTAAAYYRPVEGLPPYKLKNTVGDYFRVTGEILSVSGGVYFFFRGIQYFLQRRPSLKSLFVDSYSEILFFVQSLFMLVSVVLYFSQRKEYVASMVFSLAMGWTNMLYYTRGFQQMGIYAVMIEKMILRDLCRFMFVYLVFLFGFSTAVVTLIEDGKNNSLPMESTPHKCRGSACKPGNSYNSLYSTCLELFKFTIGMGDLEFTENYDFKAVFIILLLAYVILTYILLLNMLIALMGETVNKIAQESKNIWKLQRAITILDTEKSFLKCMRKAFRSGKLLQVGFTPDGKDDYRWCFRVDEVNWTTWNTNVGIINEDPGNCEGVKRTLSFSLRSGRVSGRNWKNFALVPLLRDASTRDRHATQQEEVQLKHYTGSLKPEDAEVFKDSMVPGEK

T1 sequence (O35433 whole entry): as above
Sequence of rat TRPV1 (O35433 whole entry): as above
Sequence of rat TRPV1 N628W mutant (O35433 whole entry N628W): as the sequence (O35433 whole entry) above, with N628W counted along it
Sequence of rat TRPV1 Y627W mutant (O35433 whole entry Y627W): as the sequence (O35433 whole entry) above, with Y627W counted along it
Sequence of wild-type TRPV1 (O35433 whole entry): as the sequence (O35433 whole entry) above
Sequence of rat TRPV1 D646N mutant (O35433 whole entry D646N): as the sequence (O35433 whole entry) above, with D646N counted along it
Sequence of rat TRPV1 E651W mutant (O35433 whole entry E651W): as the sequence (O35433 whole entry) above, with E651W counted along it

Compound: CN(C)CCC=C1c2ccccc2CCc2ccccc21 [AMI, Amitriptyline, reference compound]
- IC50 [1]: 20 µM

Compound: COc1cc(CNC(=O)CCCC/C=C/C(C)C)ccc1O [CAPS, capsaicin, reference compound]
- Concentration causing full activation (EC100) of TRPV1 ([1]; pH 7.5, 45Ca2+ uptake assay): Approximately 1 μM

Compound: [Ca+2] [Ca^2+]
- Stability constant of the complex formed between M2+ and tryptophan [2]: 2.55 ± 0.08
- Ionic radius [3]: 100 picometres

Compound: Oc1cc2c(cc1O)CN(C(=S)NCCc1ccc(Cl)cc1)CCC2 [CapZ, capsazepine, reference compound]
- Mean gray value (intracellular CoS) ([4]; CAPS + Co2+ + CapZ (5 μM CapZ), n = 100): 76.92 ± 22.21
- Effect on CAPS-induced cellular Co2+ accumulation [5]: inhibited the cellular entry of Co^2+ in a dose-dependent manner
- Effect on vanilloid-evoked eye wiping movements [6]: Inhibition

Compound: [Cu+2] [Cu^2+]
- Stability constant of the complex formed between M2+ and tryptophan [2]: 8.05 ± 0.05
- Ionic radius [3]: 73 picometres

Compound: [La+3] [La^3+]
- Effect on CAPS-induced 45Ca2+ uptake (in words) ([1]; TRPV1/HaCaT cells): little or no effect

Compound: [Mg+2] [Mg^2+]
- Effect on CAPS-induced 45Ca2+ uptake (in words) ([1]; TRPV1/HaCaT cells): little or no effect
- Stability constant of the complex formed between M2+ and tryptophan [2]: 2.84 ± 0.08
- Ionic radius [3]: 72 picometres

Compound: [Ni+2] [Ni^2+]
- Stability constant of the complex formed between M2+ and tryptophan [2]: 5.31 ± 0.06
- Ionic radius [3]: 69 picometres

Compound: N.N.N.N.N.N.N.N.N.N.N.N.N.N.[Cl-].[Cl-].[Cl-].[Cl-].[Cl-].[Cl-].[O-2].[O-2].[Ru+3].[Ru+3].[Ru+4] [RuRed, Ruthenium Red, reference compound]
- IC50 [7]: 1.33 µM
- IC50 [10]: 12.8 µM
- IC50 [11]: 0.94 µM
- Effect on CAPS-induced cellular Co2+ accumulation [5]: blocked
- IC50 [12]: 0.26 µM
- IC50 [13]: 0.87 µM

Continued, in another order:

- Mean gray value (intracellular CoS) ([4]; CAPS + Co2+ (20 μM CAPS + 5 mM Co2+), n = 111): 124.4 ± 21.51
- IC50 [7]: 16.4 µM
- IC50 ([1]; read-out: IC50 of Co2+, in the presence of 0 μM cold Ca2+): 7.94 µM
- IC50 ([1]; read-out: IC50 of Co2+, in the presence of 0.0625 μM CAPS): 94.8 µM
- IC50 ([1]; read-out: IC50 of Co2+, in the presence of 0.125 μM CAPS): 58 µM
- IC50 ([1]; read-out: IC50 of Co2+, in the presence of 0.25 μM CAPS): 73.2 µM
- IC50 ([1]; read-out: IC50 of Co2+, in the presence of 0.5 μM CAPS): 32.6 µM
- IC50 ([1]; read-out: IC50 of Co2+, in the presence of 1 μM CAPS): 19.2 µM
- IC50 ([1]; read-out: IC50 of Co2+, in the presence of 2 μM CAPS): 22.6 µM
- IC50 ([1]; read-out: IC50 of Co2+, in the presence of 4 μM CAPS): 15.6 µM
- IC50 ([1]; read-out: IC50 of Co2+, in the presence of 15.625 μM cold Ca2+): 51.2 µM
- IC50 ([1]; read-out: IC50 of Co2+, in the presence of 31.25 μM cold Ca2+): 72.7 µM
- IC50 ([1]; read-out: IC50 of Co2+, in the presence of 62.5 μM cold Ca2+): 79.1 µM
- IC50 ([1]; read-out: IC50 of Co2+, in the presence of 125 μM cold Ca2+): 189 µM
- IC50 [10]: 25.7 µM
- IC50 [11]: 15.3 µM
- IC50 [12]: 18.6 µM
- IC50 [13]: 18.3 µM
Compound: [Co+2] [Co^2+]
- Co2+ staining in the absence of TRPV1 [8]: No substantial staining
- Stability constant of the complex formed between M2+ and tryptophan [2]: 4.34 ± 0.07
- CAPS-induced Co2+ accumulation in sensory neurons [9]: enters into the cytosol of specific PNS sensory neurons
- Effect on vanilloid-evoked eye wiping movements [6]: decreased the frequency of vanilloid-evoked defending movements
- Ionic radius [3]: 65 picometres

- Effect on CAPS-induced 45Ca2+ uptake (in words) ([1]; TRPV1/HaCaT cells): little or no effect
Compound: [Mn+2] [Mn^2+]
- Stability constant of the complex formed between M2+ and tryptophan [2]: 3.34 ± 0.05
- Ionic radius [3]: 67 picometres

- Effect on CAPS-induced 45Ca2+ uptake (in words) ([1]; TRPV1/HaCaT cells): only partial inhibitor
- Decrease of the maximal ion influx achieved ([1]; TRPV1/HaCaT cells, CAPS-induced 45Ca2+ uptake): 30%
Compound: [Zn+2] [Zn^2+]
- Stability constant of the complex formed between M2+ and tryptophan [2]: 5.00 ± 0.08
- Ionic radius [3]: 74 picometres

- Effect on CAPS-induced TRPV1-mediated 45Ca2+ accumulation [14]: did not decrease
Compound: COC(=O)C1=C(C)NC(C)=C(C(=O)OCC(C)C)C1c1ccccc1[N+](=O)[O-] (stereo not shown) [nisoldipine]
